Legend:
Type in all cases: ADME, organism-based
[1] = Cmax in patient with end-stage renal failure undergoing hemodiafiltration at 4 mg/kg, iv after 2 hrs by LC/MS/MS analysis; parameters: dose 4 mg/kg, route intravenous; details: human, in vivo
Procedure, shortened: (§1)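 End-stage renal failure patients on 6-h Genius dialysis, hemodialysis or hemodiafiltration received a single 2-h iv infusion of 4 mg/kg. Venous plasma sampled before dosing and at 1, 2, 3, 4, 6 and 6.5 h from a site other than the infusion line, stored at −20°C. Quantified by LC-MS-MS against a 30 to 5,000 ng/ml calibration, analysed noncompartmentally.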

[2] = Terminal half life in human with normal renal function; details: in vivo, read-out: beta t1/2 (converted)
[3] = Cmax in patient with end-stage renal failure undergoing genius system-mediated dialysis at 4 mg/kg, iv after 2 hrs by LC/MS/MS analysis; parameters: dose 4 mg/kg, route intravenous; details: human, in vivo; procedure, shortened: as §1
[4] = Cmax in patient with end-stage renal failure undergoing hemodialysis at 4 mg/kg, iv after 2 hrs by LC/MS/MS analysis; parameters: dose 4 mg/kg, route intravenous; details: human, in vivo; procedure, shortened: as §1

For `C[C@@H](c1ncncc1F)[C@](O)(Cn1cncn1)c1ccc(F)cc1F` [VORICONAZOLE], the Cmax [1] was 1900 ng/mL, the half-life [2] was 7 h and the Cmax [3] was 1800 ng/mL. For the same compound, the Cmax [4] was 1700 ng/mL.
